Type in all cases: functional, cell-based
Assay [1] can be described thus: Cytotoxicity against human NTUB1 cells after 48 hrs by MTT assay. To be noted: NTUB1, 48 h. Put shortly:
(§1)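 Samples dissolved in DMSO (0.1%); cis-platin included as positive control. IC50 taken as the drug concentration giving 50% growth inhibition, in µM.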
In general terms: Formazan colour is commonly taken as a measure of viable cells.

In assay [2] the test system is MCF7. Description: Cytotoxicity against human MCF7 cells after 48 hrs by MTT assay. An outline of the steps:
as §1

For assay [3], the system named is MDA-MB-231. Description: Cytotoxicity against human MDA-MB-231 cells after 48 hrs by MTT assay. An outline of the steps:
as §1

Assay [4] in a line: Cytotoxicity against human NP14 cells after 48 hrs by MTT assay. The following applies: NP14, 48 h. Put shortly: as §1
The mark [5] stands for this setting: Homo sapiens, MCF7, 48 h, read-out: IC50.
[6] abbreviates: Homo sapiens, MDA-MB-231, 48 h, read-out: IC50.

As for `C=C1CC[C@@H]2[C@](C)(CO)[C@H](O)CC[C@@]2(C)[C@@H]1CCc1ccoc1`, the IC50 in assay [1] was 39.8 µM; in assay [2] (setting [5]), 79.5 µM; in assay [3] (setting [6]) it was over 100 µM; in assay [4], 53.3 µM.
For `C=C1CC[C@@H]2[C@](C)(COC(=O)CC)[C@H](OC(=O)CC)CC[C@@]2(C)[C@@H]1CCc1ccoc1`, in that order: 42.9 µM, over 100 µM, 40.4 µM and 94.2 µM.
Taken in the same sequence, the figures for `C=C1CC[C@@H]2[C@](C)(COC(=O)C(Cl)Cl)[C@H](OC(=O)C(Cl)Cl)CC[C@@]2(C)[C@@H]1CCc1ccoc1` were 11.2 µM, 22.9 µM, 2.64 µM and 4.42 µM.
Taken in the same sequence, the figures for `C=C1CC[C@@H]2[C@](C)(COC(=O)COc3ccccc3)[C@H](O)CC[C@@]2(C)[C@@H]1CCc1ccoc1` were over 100 µM, 36.8 µM, 35 µM and 18.6 µM.
As for `C=C1CC[C@@H]2[C@](C)(COC(=O)c3ccc([N+](=O)[O-])cc3)[C@H](O)CC[C@@]2(C)[C@@H]1CCc1ccoc1`, the IC50 in assay [1] turned out to be 23.8 µM; in assay [2] (setting [5]), 62.1 µM; in assay [3] (setting [6]), 37.5 µM; in assay [4] it was 80.9 µM.
`C=C1CC[C@@H]2[C@](C)(COC(=O)c3ccc([N+](=O)[O-])cc3)[C@H](OC(=O)c3ccc([N+](=O)[O-])cc3)CC[C@@]2(C)[C@@H]1CCc1ccoc1`: the concentration for half-maximal inhibition (IC50) in assay [1], in assay [2] (setting [5]), in assay [3] (setting [6]) and in assay [4] was over 100 µM in each case.
As for `C=C1CC[C@@H]2[C@](C)(COC(=O)c3ccc(OC)cc3)[C@H](O)CC[C@@]2(C)[C@@H]1CCc1ccoc1`, the IC50 in assay [1] was determined as 26.3 µM; in assay [2] (setting [5]), 25.2 µM; in assay [3] (setting [6]), 28.6 µM; in assay [4], 40.4 µM.
For the molecule `C[C@]1(CO)[C@H]2CCC(=O)[C@@H](CCc3ccoc3)[C@]2(C)CC[C@H]1O`, the IC50 in assay [1] was over 100 µM; in assay [2] (setting [5]), over 100 µM; in assay [3] (setting [6]), 56.3 µM; in assay [4], over 100 µM.
Consider `C=C1[C@H](O)C[C@@H]2[C@](C)(COC(=O)CC)[C@H](OC(=O)CC)CC[C@@]2(C)[C@@H]1CCc1ccoc1`, for which the IC50 in assay [1] came out at 29.6 µM; in assay [2] (setting [5]), 44 µM; in assay [3] (setting [6]) it was 40.9 µM; in assay [4] it was 27.7 µM.
Taken in the same sequence, the figures for `C=C1CC[C@H]2[C@@](C)(CCC(=O)[C@@]2(C)CO)[C@@H]1CCc1ccoc1` were 63.1 µM, 87.3 µM, 71.2 µM and 43.2 µM.
For `C=C1CC[C@@H]2[C@](C)(CO)[C@H](O)CC[C@@]2(C)[C@@H]1CC(O)C1=CCOC1=O` (some centres undefined), in that order: 14.9 µM, 78 µM, 27.6 µM and 49.4 µM.
Taken in the same sequence, the figures for `C=C1CC[C@@H]2[C@](C)(CO)[C@H](O)CC[C@@]2(C)[C@@H]1CC(O)c1ccoc1` (some centres undefined) were over 100 µM, over 100 µM, over 100 µM and over 100 µM.
On to `C=C1CC[C@@H]2[C@](C)(COC(=O)CC)[C@H](OC(=O)CC)CC[C@@]2(C)[C@@H]1CC(OC(=O)CC)c1ccoc1` (some centres undefined), for which the concentration for half-maximal inhibition (IC50) in assay [1] was 89.7 µM; in assay [2] (setting [5]) it was over 100 µM; in assay [3] (setting [6]), over 100 µM; in assay [4], 43.1 µM.
With `C=C1CC[C@@H]2[C@](C)(COC(c3ccccc3)(c3ccccc3)c3ccccc3)[C@H](OC(C)=O)CC[C@@]2(C)[C@@H]1CC(OC(C)=O)C1=CCOC1=O` (some centres undefined), the IC50 in assay [1] turned out to be 8.45 µM; in assay [2] (setting [5]) it was 6.41 µM; in assay [3] (setting [6]), 6.37 µM; in assay [4] it was 14.3 µM.
Taken in the same sequence, the figures for `C=C1CC[C@@H]2[C@](C)(CO)[C@H](O)CC[C@@]2(C)[C@@H]1C/C=C1/C(=O)OC[C@H]1O` [ANDROGRAPHOLIDE] were 32.5 µM, 30.8 µM, 16.6 µM and 21.2 µM.
Turning to `C=C1CC[C@@H]2[C@](C)(CO)[C@H](O)CC[C@@]2(C)[C@@H]1CCC1=CCOC1=O` [DEOXYANDROGRAPHOLIDE], the IC50 is over 100 µM in assay [1], “Not Active” in assay [2] (mcf7), “Not Active” in assay [3] (mda-mb-231) and over 100 µM in assay [4].

What is called IC50 is the concentration that inhibits the measured activity by half.

The record behind these values is ChEMBL document CHEMBL3421573, “Synthesis of new ent-labdane diterpene derivatives from andrographolide and evaluation on cytotoxic activities” (Bioorg Med Chem Lett, 2015).
